# Measured values as given in ChEMBL document CHEMBL4402584, “Lead Optimization of Phthalazinone Phosphodiesterase Inhibitors as Novel Antitrypanosomal Compounds” (J Med Chem, 2020).
# pIC50, pKi: −log10 of the molar value.
# What was measured:
# Trypanosoma brucei = experiment: Antitrypanosomal activity against Trypanosoma brucei Squib 427 assessed as reduction in parasite growth incubated for 72 hrs by resazurin dye based fluorimetric analysis; format: functional, organism-based; details: Squib 427, 72 h
# [1] = Metabolic stability in human microsomes assessed as compound remaining at 5 uM incubated for 30 mins by UPLC-MS/MS analysis; format: ADME, Microsome; details: for Stability: 0.5 h, 5 µM
# Outline: (§1)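 Compound at 5 µM incubated with 0.5 mg/mL male liver microsomes in potassium phosphate buffer, started with 1 mM NADPH (CYP phase I). Aliquots quenched in cold acetonitrile containing tolbutamide, centrifuged at 4 °C, supernatant analysed by LC-MS. Results given as % parent remaining relative to time 0; mean of at least two experiments; diclofenac as control.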
# [2] = molecular target: T1, Class 1 phosphodiesterase PDEB1 (Trypanosoma brucei, UniProt Q8WQX9); experiment: Inhibition of Trypanosoma brucei PDEB1 (565 to 918 residues) expressed in Escherichia coli BL21 (DE3) using cAMP as substrate by PDELight HTS cAMP phosphodiesterase Kit based
# T1 sequence (Q8WQX9 whole entry): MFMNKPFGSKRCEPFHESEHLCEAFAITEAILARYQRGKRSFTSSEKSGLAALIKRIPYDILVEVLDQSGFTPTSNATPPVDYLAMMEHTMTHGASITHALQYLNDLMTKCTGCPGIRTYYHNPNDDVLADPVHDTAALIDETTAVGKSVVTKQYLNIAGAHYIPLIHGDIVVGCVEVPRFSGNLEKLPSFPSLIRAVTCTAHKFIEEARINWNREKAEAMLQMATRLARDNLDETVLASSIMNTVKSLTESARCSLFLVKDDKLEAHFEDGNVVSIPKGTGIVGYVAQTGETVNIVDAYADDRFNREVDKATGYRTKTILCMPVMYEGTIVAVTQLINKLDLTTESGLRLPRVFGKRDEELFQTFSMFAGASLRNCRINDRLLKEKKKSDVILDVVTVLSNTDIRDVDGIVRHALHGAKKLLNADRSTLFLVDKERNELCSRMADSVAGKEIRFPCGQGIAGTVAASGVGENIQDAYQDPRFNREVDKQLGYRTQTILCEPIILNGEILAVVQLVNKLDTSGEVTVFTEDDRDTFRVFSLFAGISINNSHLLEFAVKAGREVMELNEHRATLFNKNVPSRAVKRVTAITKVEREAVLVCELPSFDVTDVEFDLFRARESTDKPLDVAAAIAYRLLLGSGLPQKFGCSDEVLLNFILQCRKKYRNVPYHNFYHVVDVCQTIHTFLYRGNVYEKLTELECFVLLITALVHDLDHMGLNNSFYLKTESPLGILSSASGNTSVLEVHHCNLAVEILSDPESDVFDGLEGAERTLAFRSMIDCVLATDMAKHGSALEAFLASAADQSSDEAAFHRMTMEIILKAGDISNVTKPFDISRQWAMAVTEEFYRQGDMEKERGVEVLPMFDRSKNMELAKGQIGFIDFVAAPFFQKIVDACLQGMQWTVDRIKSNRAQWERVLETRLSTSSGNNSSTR
# Outline: (§2)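 Recombinant catalytic domains, His-tag purified, then ion exchange and size exclusion, were tested with the PDELight HTS cAMP kit in stimulation buffer (50 mM Hepes, 100 mM NaCl, 10 mM MgCl2, 0.5 mM EDTA, 0.05 mg/ml BSA, pH 7.5). Dose-response curves gave Ki, expressed as pKi = −log10(Ki ÷ 1000000).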
# [3] = Cytotoxicity against human MRC5 SV2 cells assessed as reduction in cell viability incubated for 72 hrs by resazurin dye based fluorimetric assay; details: MRC-5 SV2, 72 h
# Outline: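 MRC-5 SV2 fibroblasts grown in Earl's MEM with 5% FBSi, L-glutamine and bicarbonate; 1×10^4 cells/well treated 72 h at 37 °C, 5% CO2; resazurin viability read fluorimetrically (ex 550, em 590 nm). Five 4-fold dilutions from a 64 µM top concentration; IC50 derived from % viability reduction vs untreated wells; tamoxifen as reference.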
# [4] = Metabolic stability in mouse microsomes assessed as compound remaining at 5 uM incubated for 30 mins by UPLC-MS/MS analysis; format: ADME, Microsome; details: for Stability: 0.5 h, 5 µM; for remaining at 0.5 h, 5 µM: read-out: Stability; outline: as §1
# [5] = molecular target: 3',5'-cyclic-AMP phosphodiesterase 4D (Homo sapiens, UniProt Q08499); experiment: Inhibition of human PDE4D2 expressed in Escherichia coli BL21 (DE3) using cAMP as substrate by PDELight HTS cAMP phosphodiesterase Kit based; outline: as §2
# Sequence of 3',5'-cyclic-AMP phosphodiesterase 4D (Q08499 whole entry): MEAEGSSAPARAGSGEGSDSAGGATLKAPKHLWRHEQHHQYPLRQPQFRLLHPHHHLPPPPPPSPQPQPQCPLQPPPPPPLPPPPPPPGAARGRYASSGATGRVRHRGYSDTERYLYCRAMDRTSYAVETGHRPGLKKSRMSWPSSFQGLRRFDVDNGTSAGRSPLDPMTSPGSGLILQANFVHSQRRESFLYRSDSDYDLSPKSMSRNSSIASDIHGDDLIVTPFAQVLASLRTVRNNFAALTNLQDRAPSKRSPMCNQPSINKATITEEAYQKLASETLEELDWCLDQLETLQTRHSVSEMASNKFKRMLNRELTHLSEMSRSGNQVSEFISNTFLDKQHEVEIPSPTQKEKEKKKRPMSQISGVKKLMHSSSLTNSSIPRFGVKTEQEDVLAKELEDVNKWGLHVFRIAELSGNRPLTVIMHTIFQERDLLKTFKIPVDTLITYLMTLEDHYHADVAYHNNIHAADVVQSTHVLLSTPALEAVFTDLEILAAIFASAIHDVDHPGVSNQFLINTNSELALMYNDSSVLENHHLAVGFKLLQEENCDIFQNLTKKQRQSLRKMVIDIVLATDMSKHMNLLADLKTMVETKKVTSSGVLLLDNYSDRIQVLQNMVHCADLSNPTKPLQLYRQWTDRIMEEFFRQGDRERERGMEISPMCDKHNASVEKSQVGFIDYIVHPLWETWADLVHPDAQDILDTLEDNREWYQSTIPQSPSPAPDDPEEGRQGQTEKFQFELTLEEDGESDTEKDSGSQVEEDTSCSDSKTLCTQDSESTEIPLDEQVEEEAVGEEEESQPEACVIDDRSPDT
Structure (SMILES),pIC50 (Trypanosoma brucei),Stability [1],pKi [2],pIC50 [3],Stability [4],"remaining at 0.5 h, 5 µM ([1]; read-out: Stability)",pKi [5],"remaining at 0.5 h, 5 µM [4]"
O=C1[C@@H]2CC=CC[C@@H]2C(c2ccc(F)c(F)c2)=NN1C1CCN(c2ncnc3ccsc23)CC1,4.88,Stable,< 5.25,4.42,Stable,–,–,–
COc1ccc(C2=NN(C3CCN(C(=O)CN4C(=O)CCC4=O)CC3)C(=O)[C@@H]3CC=CC[C@H]23)cc1OC,5.73,–,7.68,4.19,–,89%,10.21,43%
Nc1nc(N2CCC(N3N=C(c4ccc(F)cc4)[C@H]4CC=CC[C@H]4C3=O)CC2)c2ccsc2n1 (relative stereo),5.68,Stable,< 5.03,4.19,Stable,–,–,–
O=C(CN1C(=O)CC2(CCCCC2)CC1=O)N1CCC(N2N=C(c3ccc(F)c(F)c3)[C@H]3CC=CC[C@H]3C2=O)CC1 (relative stereo),4.48,Stable,< 5.34,4.19,Stable,–,–,–
O=C1[C@@H]2CC=CC[C@@H]2C(c2ccc(OC(F)F)c(OC(F)F)c2)=NN1C1CCN(c2ncnc3ccsc23)CC1,5.17,Stable,< 5.67,4.19,Stable,–,–,–
COc1ccc(C2=NN(C3CN(C(=O)CN4C(=O)CC5(CCCCC5)CC4=O)C3)C(=O)[C@@H]3CC=CC[C@H]23)cc1OC,5.94,Stable,7.04,4.19,Stable,–,9.07,–
COc1ccc(C2=NN(C3CCN(C(=O)CN4C(=O)CC5(CCCCC5)CC4=O)CC3)C(=O)[C@@H]3CC=CC[C@H]23)cc1OC,6.32,Stable,7.51,4.50,Stable,–,9.81,–
COc1ccc(C2=NN(C3CCN(C(=O)CN4C(=O)CC(C)(C)CC4=O)CC3)C(=O)[C@@H]3CC=CC[C@H]23)cc1OC,6.35,Stable,7.36,4.35,–,–,9.91,6.7%
O=C(CN1C(=O)CC2(CCCCC2)CC1=O)N1CCC(N2N=C(c3ccc(F)c(F)c3)[C@H]3CCCC[C@H]3C2=O)CC1,5.12,Stable,< 5.16,4.19,Stable,–,–,–
COc1ccc(C2=NN(C3CCN(c4nc(N)c5sccc5n4)CC3)C(=O)[C@@H]3CC=CC[C@H]23)cc1OC,5.75,Stable,6.47,4.19,Stable,–,9.17,–
COc1ccc(C2=NN(C3CCN(C(=O)CN4C(=O)CC(C)(C)CC4=O)CC3)C(=O)[C@@H]3CCCC[C@H]23)cc1OC,5.71,Stable,7.07,4.25,Stable,–,9.79,–
CC1(C)CC(=O)N(CC(=O)N2CCC(N3N=C(c4ccc(OC(F)F)c(OC(F)F)c4)[C@H]4CCCC[C@H]4C3=O)CC2)C(=O)C1,5.19,Stable,< 5.80,4.19,Stable,–,–,–
Nc1nc(N2CCC(N3N=C(c4ccc(F)c(F)c4)[C@H]4CC=CC[C@H]4C3=O)CC2)c2ccsc2n1 (relative stereo),5.72,Stable,< 5.08,4.19,Stable,–,–,–
